# Screening data deposited in PubChem BioAssay by several laboratories.
# This is a sample that favours compounds with a hit; in the whole collection about 3.7% have one here.
# Mdm2 ligase inh – inhibitors of human Mdm2 E3 ubiquitin ligase | signal enhancement, % at 5 µM | 210,000 tested, 0.11% active | AID 1230 | Q00987 | cell-based MDM2 ubiquitination luciferase reporter, 2 h; 0 = plate control, 100 = twice control, blank-subtracted;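 active means signal enhancement of 30% or more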;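 further: luminescence tracks abundance of the self-degrading MDM2-luciferase fusion protein; higher signal means inhibition of MDM2 E3 ligase activity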
#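 Timing – 2 h compound exposure at 37 °C · Assay system – mammalian cells stably expressing self-ubiquitinating, self-degrading MDM2 E3–luciferase fusion · Amount – 2000 cells seeded into each well · Measure – % luminescence enhancement versus blank-corrected plate control mean · Measured by – SteadyLite luminescence, 15 min reagent step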
# Dynein transport – blocks dynein driven cargo transport along microtubules; 220,000 tested, 0.47% active; 3617.4 mouse cells, GR-EGFP nuclear translocation imaging; test concentration mostly 20 µM; stimulated with dexamethasone, 1 µM; active compounds read low; z-score, hits read low; AID 1381;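 active means plate z-score of nuclear minus cytoplasmic receptor signal below a set negative limit, without overly bright fluorescence or cell loss, cut at about -3.5 in these data, passing the limit was not always enough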;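 further: z-score of nuclear minus cytoplasmic ring GR-EGFP intensity difference per well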
#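 Medium: Induction medium lacking tetracycline, stripped serum | Probe or stimulus: 1.0 µM final dexamethasone stimulus | Schedule: 48 h induction, then 1 h compound, then 30 min agonist, 37 °C | Signal: Automated 10x imaging of fixed Hoechst-stained cells | Evaluation: Per-cell GR-EGFP intensity, nucleus versus surrounding cytoplasmic ring, well-averaged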
# B2AR ag – agonists of human beta-2 adrenergic receptor inducing internalization. Am2.2-beta2AR cells, FAP receptor internalization, flow cytometry. response, % (test concentration not listed). 340,000 tested, 0.43% active. AID 504454;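 active means response above a set limit, near 3 SD of response in nonfluorescent compounds, cut at about 42% in these data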
# UPR CHOP act – apoptotic UPR (CHOP) activation; 330,000 tested, 0.34% active; activation, % at 10 µM; CHO-CHOP luciferase reporter, luminescence; percent of tunicamycin response over DMSO baseline;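 active means at 10 µM dose, activation of 40% or more, normalized to positive control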;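 further: 100% = tunicamycin at 10 µg/mL and 0% = DMSO alone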
#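 System: CHO CHOP reporter cells. Amount: 500 cells per well. Buffer or medium: F12 medium, 10% FBS. Compound dosing: one dose, 10 µM in 0.5% DMSO. Incubation: 6 h compound exposure at 37 °C after overnight seeding. Technique: Steady-Glo luciferase luminescence. Benchmarks: tunicamycin and DMSO controls.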
# UPR XBP1 act – adaptive UPR (XBP1) activation. CHO-XBP1 luciferase reporter, IRE1-XBP1 UPR activation, luminescence; percent of tunicamycin response, DMSO as zero. activation, % at 20 µM. 330,000 tested, 0.33% active;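 active means versus positive control, 20 µM dose yields 30% or more activation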;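 further: 100% = tunicamycin at 10 µg/mL and 0% = DMSO only wells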
#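 Assay system: IRE1-XBP1 luciferase reporter CHO line. Input: 1000 cells/well. Buffer or medium: F12 with 10% serum. Doses: 20 µM, 1% DMSO. Times: overnight seeding at 37 °C, 6 h compound treatment at 37 °C. Technique: Steady-Glo luciferase glow luminescence, 10 min after reagent addition.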
# Mdm2-MdmX inh – human Mdm2/MdmX binding inhibition | SaOS-2 split-luciferase Mdm2/MdmX complementation, luminescence | inhibition, % at 8 µM | 330,000 tested, 3% active | AID 485346;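 active means inhibition of at least 50% at 8 µM in the primary screen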
# Target sequence (O15151 whole entry, looked up): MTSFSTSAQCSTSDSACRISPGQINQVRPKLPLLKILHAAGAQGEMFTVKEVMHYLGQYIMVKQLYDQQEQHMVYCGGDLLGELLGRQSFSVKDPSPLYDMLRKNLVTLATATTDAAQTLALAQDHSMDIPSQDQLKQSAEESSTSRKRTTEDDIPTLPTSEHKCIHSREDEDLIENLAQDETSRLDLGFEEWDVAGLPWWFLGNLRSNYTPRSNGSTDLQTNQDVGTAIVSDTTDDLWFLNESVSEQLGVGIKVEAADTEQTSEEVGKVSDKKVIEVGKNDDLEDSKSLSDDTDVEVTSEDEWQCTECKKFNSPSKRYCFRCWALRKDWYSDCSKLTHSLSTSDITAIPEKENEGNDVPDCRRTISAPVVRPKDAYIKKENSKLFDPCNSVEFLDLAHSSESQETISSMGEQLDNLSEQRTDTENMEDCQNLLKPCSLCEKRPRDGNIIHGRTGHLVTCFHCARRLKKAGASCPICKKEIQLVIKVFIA
# Target sequence (Q00987 whole entry, looked up): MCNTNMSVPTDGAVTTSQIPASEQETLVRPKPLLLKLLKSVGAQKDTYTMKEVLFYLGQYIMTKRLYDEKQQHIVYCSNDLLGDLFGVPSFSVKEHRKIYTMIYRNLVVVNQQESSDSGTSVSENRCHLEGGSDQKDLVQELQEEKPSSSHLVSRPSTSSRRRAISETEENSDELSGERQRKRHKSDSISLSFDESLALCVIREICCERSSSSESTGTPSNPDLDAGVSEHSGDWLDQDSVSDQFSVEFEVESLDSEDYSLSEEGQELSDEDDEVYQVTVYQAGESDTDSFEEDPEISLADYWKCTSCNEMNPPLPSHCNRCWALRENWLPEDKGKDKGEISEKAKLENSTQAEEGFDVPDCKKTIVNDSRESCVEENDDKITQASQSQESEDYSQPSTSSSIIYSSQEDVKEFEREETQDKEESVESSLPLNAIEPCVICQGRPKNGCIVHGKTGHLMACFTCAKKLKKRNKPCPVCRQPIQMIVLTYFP
# Mdm2 MdmX conf – confirmation of human Mdm2/MdmX interaction inhibitors. shares compounds with Mdm2-MdmX inh. Mdm2-MdmX binding, luminescent assay. inhibition, % at 8 µM. 10,000 tested, 55% active. AID 489028; in the data active means inhibition above about 40%
# FLuc counter – full-length luciferase inhibition in Mdm2/MdmX counter-screen. shares compounds with Mdm2-MdmX inh. SaOS-2 full-length luciferase counterscreen, luminescence. inhibition, % at 8 µM. 6,200 tested, 77% active. AID 504607;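 active means mean inhibition at 8 µM reaching about 37%, which flags the compound as non-specific, limit read from the data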;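 further: p53-null SaOS-2 cells with luciferase driven by a doxycycline-inducible promoter; compound on cells about two nights before reading with doxycycline added after day one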
# * = called active by the depositor; x = not tested or not shown.
SMILES,Mdm2 ligase inh,Dynein transport,B2AR ag,UPR CHOP act,UPR XBP1 act,Mdm2-MdmX inh,Mdm2 MdmX conf,FLuc counter
Cc1cccc(N2CCN(C(=O)C3CCC(CNS(=O)(=O)c4cccs4)CC3)CC2)c1C (centres undefined),x,x,12,6,-1,43,x,x
COc1ccc(S(=O)(=O)Nc2cccc(S(=O)(=O)N3CCCCCC3)c2)cc1,1,-1.7,2,x,x,x,x,x
COc1ccc(NC(=O)Nc2nnc(-c3ccccc3SCc3ccccc3)s2)cc1,-3,-0.94,3,0,5,23,x,x
O=C1CN(C(=O)COC(=O)c2ccc(Br)o2)c2ccccc2N1,x,x,-1,-2,0,13,x,x
CSc1cccc(N2CC(C(=O)N3CCN(S(=O)(=O)c4ccccc4Cl)CC3)CC2=O)c1 (centres undefined),x,x,2,0,-1,-14,x,x
Cc1ccc2c(c1)[C@H]1[C@H](CO2)[C@H](c2ccccc2)[C@]2(C)C(=O)Nc3ccc(Cl)cc3C(=O)N12,x,x,0,0,-1,35,x,x
COc1cc(C(=O)NC2CCCc3ccccc32)cc(OC)c1C (centres undefined),x,x,7,1,-6,24,x,x
Cc1ccc(O)c(CNCCNCc2cc(C)ccc2O)c1,x,x,22,0,2,73*,52*,33
O=C(NCc1nc(-c2ccc(C(F)(F)F)cc2)no1)Nc1cc(Cl)cc(Cl)c1,-10,-1.5,11,2,1,93*,81*,45*
O=C(N/N=C/c1ccc([N+](=O)[O-])o1)c1cc(-c2ccncc2)nc2ccccc12,-16,-5*,24,3,1,62*,52*,44*
CN(CC(=O)Nc1ccc(F)cc1)C(=O)CN1C(=O)NC2(CCCC2)C1=O,x,x,4,0,1,2,x,x
O=C(Nc1c(Cl)cccc1Cl)C1CCN(C(=O)c2cccs2)CC1,x,x,-4,-2,0,-13,x,x
O=C(C1=C[C@@H](c2ccc(Br)cc2)C[C@@H](OCCCCO)O1)N1CCN(Cc2ccccc2)CC1,x,-0.33,2,3,-3,55*,50*,66*
CSc1ccccc1NC(=O)CN1CCN(S(=O)(=O)c2ccccc2[N+](=O)[O-])CC1,x,x,3,0,-1,4,x,x
COc1ccc(/C=N/n2cnc3c([nH]c4ccc(Br)cc43)c2=O)cc1CN1CCOCC1,10,-0.037,x,-3,-5,57*,26,x
Cc1onc(-c2ccccc2)c1C(=O)N(Cc1ccccc1)C(C)C,x,x,-9,1,-1,-5,x,x
CCC(=NCCc1c(C)[nH]c2ccc(OC(F)(F)F)cc12)C1=C(O)CC(c2ccccc2)CC1=O (centres undefined),-4,0.92,20,2,13,66*,64*,73*
COc1cc(/C=C2\SC(=Nc3ccccc3OC)NC2=O)ccc1O,x,x,9,1,3,41,x,x
CCc1ccc(NC(=O)[C@H](Cc2c[nH]c3ccccc23)NC(=O)[C@@H]2Cc3ccccc3CN2)cc1,x,x,2,6,0,93*,83*,24
Fc1ccc2nncc(SCc3ccccc3Cl)c2c1,x,x,-8,x,x,x,x,x
CCc1c(C2(O)CCCCC2)[nH]c2ccc(C(F)(F)F)cc12,x,x,5,-2,1,82*,37,x
COc1ccc2nc(C)cc(NCc3cccc(C(F)(F)F)c3)c2c1,x,x,21,-1,4,79*,60*,108*
NS(=O)(=O)c1ccc(CCNc2ccnc3cc(Cl)ccc23)cc1,x,x,-1,-2,-6,28,x,x
CCC(=O)NC(/C=C/c1ccccc1)c1cc([N+](=O)[O-])c2cccnc2c1O (centres undefined),-18,0.42,x,-1,-1,64*,19,x
COc1ccccc1NC(=O)/C(C#N)=C/C=C/c1ccco1,-9,-1.1,-2,2,0,50*,54*,64*
SMILES,Mdm2 ligase inh,Dynein transport,B2AR ag,UPR CHOP act,UPR XBP1 act,Mdm2-MdmX inh,Mdm2 MdmX conf,FLuc counter
O=C(N/N=C\c1ccc([N+](=O)[O-])s1)c1cncc(Br)c1,-6,-0.55,-4,4,-1,58*,44*,45*
CN1CCN(NC(=O)Nc2cccc(F)c2)CC1,x,x,-6,3,-2,2,x,x
N=c1oc2ccc3ccccc3c2cc1C(N)=S,4,-0.56,13,0,2,87*,46*,66*
Cc1ccc(CNC(=O)CCS(=O)(=O)c2ccc3c(c2)CC(C)N3C(=O)C2CC2)cc1 (centres undefined),x,x,-22,1,-2,63*,49*,50*
OCc1cn(-c2ccccc2)nc1-c1ccco1,-16,-0.96,-9,2,3,2,x,x
Cc1cccnc1NC(=O)Nc1cccc(Cl)c1,x,x,2,6,-2,-64,x,x
O=C(CN1CCC(C(O)(c2ccccc2)c2ccccc2)CC1)Nc1cc(Cl)ccc1Cl,-21,1,11,1,-3,54*,45*,86*
Cc1cc(N/N=C/c2c(O)ccc3ccccc23)nc(-c2ccccc2O)n1,-10,-0.078,9,3,-4,61*,53*,39*
Oc1[nH]c2ccc(Br)cc2c1N=NC(=S)NCC1CCCO1 (centres undefined),1,0.54,-11,-2,5,68*,53*,48*
CCC[C@H](CN[C@@H](CNC)[C@H](C)O)NCCc1ccc(OC)cc1,x,x,2,-1,-1,-16,x,x
CCOC(=O)c1c(C)[nH]c(C(=O)N/N=C/c2cc([N+](=O)[O-])ccc2O)c1C,x,x,25,1,-1,57*,71*,55*
CCC(C)(C)NC(=O)C(c1cccc(OC)c1)N(C(=O)CNC(=O)c1cccs1)c1cccnc1 (centres undefined),x,x,2,1,-4,18,x,x
Cc1ccc(NC(=O)COC(=O)/C=C/c2c(C)nn(-c3ccc(F)cc3)c2Cl)cc1F,2,-0.49,-8,0,1,52*,3,x
CN(C)C(=O)CCc1ccc2c3c([nH]c2c1)[C@]1(CCC2CCCC2)[C@@H](C(=O)N2CCOCC2)C[C@H](CC(=O)NCc2cccc(C(F)(F)F)c2)C(=O)N1CC3,x,x,1,4,12,61*,53*,59*
